From ChEMBL document CHEMBL5058577, “EUbOPEN Chemogenomics Library 2 (Multiplex)” (2022)

System: Fibroblast
Test: Multiplex assay against human fibroblast
Assay type: toxicity, cell-based
In short: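 Per cents of healthy-nucleus cells form the tubulin, mitochondrial-mass and membrane-permeability phenotype values. Live cells were stained at seeding with Hoechst33342, BioTracker Green Microtubule Cytoskeleton Dye, MitoTracker Red and Annexin V Alexa Fluor 680. After compound addition they were imaged on a CQ1 microscope at 37°C and 5% CO2, and CellPathfinder machine-learning gating split them into Hoechst high-intensity objects or normal cells, normal cells into healthy, pyknosed or fragmented nuclei, and pyknosed cells into mitotic or apoptotic.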

[1] = 12 h, 1 µM, compound concentration 1 uM, replicate 1
[2] = 12 h, 1 µM, compound concentration 1 uM, replicate 2
[3] = 12 h, 10 µM, compound concentration 10 uM, replicate 1
[4] = 12 h, 10 µM, compound concentration 10 uM, replicate 2
[5] = 24 h, 1 µM, compound concentration 1 uM, replicate 1
[6] = 24 h, 1 µM, compound concentration 1 uM, replicate 2
[7] = 24 h, 10 µM, compound concentration 10 uM, replicate 1
[8] = 24 h, 10 µM, compound concentration 10 uM, replicate 2
[9] = 48 h, 1 µM, compound concentration 1 uM, replicate 1
[10] = 48 h, 1 µM, compound concentration 1 uM, replicate 2
[11] = 48 h, 10 µM, compound concentration 10 uM, replicate 1
[12] = 48 h, 10 µM, compound concentration 10 uM, replicate 2

## C=CCN1C[C@H](C(=O)N(CCCN(C)C)C(=O)NCC)C[C@@H]2c3cccc4[nH]cc(c34)C[C@H]21 [CABERGOLINE]
[1]
  Population Apoptotic (%): 69%
  Population Fragmented Nuclei (%): 13%
  Population Healthy Nuclei (%): 78%
  Population Hoechst High Intensity Objects (%): 6%
  Population Membrane Permeable-Phenotype (%): 0%
  Population Mitochondria Different-Phenotype (%): 2%
  Population Mitotic Cells (%): 30%
  Population Normal (%): 93%
  Population Pyknosed Nuclei (%): 7%
  Population Tubulin-Different-Phenotype (%): 26%
  Total Cell Count: 186
[2]
  Population Apoptotic (%): 35%
  Population Fragmented Nuclei (%): 20%
  Population Healthy Nuclei (%): 46%
  Population Membrane Permeable-Phenotype (%): 4%
  Population Mitochondria Different-Phenotype (%): 1%
  Population Mitotic Cells (%): 64%
  Population Pyknosed Nuclei (%): 33%
  Population Tubulin-Different-Phenotype (%): 25%
  Total Cell Count: 144
[3]
  Population Apoptotic (%): 50%
  Population Fragmented Nuclei (%): 25%
  Population Healthy Nuclei (%): 64%
  Population Hoechst High Intensity Objects (%): 3%
  Population Membrane Permeable-Phenotype (%): 0%
  Population Mitochondria Different-Phenotype (%): 11%
  Population Mitotic Cells (%): 50%
  Population Normal (%): 96%
  Population Pyknosed Nuclei (%): 10%
  Population Tubulin-Different-Phenotype (%): 46%
  Total Cell Count: 248
[4]
  Population Apoptotic (%): 35%
  Population Fragmented Nuclei (%): 44%
  Population Healthy Nuclei (%): 39%
  Population Hoechst High Intensity Objects (%): 5%
  Population Membrane Permeable-Phenotype (%): 6%
  Population Mitochondria Different-Phenotype (%): 10%
  Population Mitotic Cells (%): 64%
  Population Normal (%): 94%
  Population Pyknosed Nuclei (%): 16%
  Population Tubulin-Different-Phenotype (%): 53%
  Total Cell Count: 178
[5]
  Population Apoptotic (%): 68%
  Population Fragmented Nuclei (%): 15%
  Population Healthy Nuclei (%): 74%
  Population Hoechst High Intensity Objects (%): 4%
  Population Membrane Permeable-Phenotype (%): 1%
  Population Mitochondria Different-Phenotype (%): 3%
  Population Mitotic Cells (%): 31%
  Population Normal (%): 95%
  Population Pyknosed Nuclei (%): 10%
  Population Tubulin-Different-Phenotype (%): 33%
  Total Cell Count: 198
[6]
  Population Apoptotic (%): 44%
  Population Fragmented Nuclei (%): 24%
  Population Healthy Nuclei (%): 46%
  Population Hoechst High Intensity Objects (%): 6%
  Population Membrane Permeable-Phenotype (%): 3%
  Population Mitotic Cells (%): 55%
  Population Normal (%): 93%
  Population Pyknosed Nuclei (%): 29%
  Population Tubulin-Different-Phenotype (%): 39%
  Total Cell Count: 132
[7]
  Population Apoptotic (%): 73%
  Population Fragmented Nuclei (%): 28%
  Population Healthy Nuclei (%): 65%
  Population Hoechst High Intensity Objects (%): 1%
  Population Membrane Permeable-Phenotype (%): 0%
  Population Mitochondria Different-Phenotype (%): 7%
  Population Mitotic Cells (%): 26%
  Population Normal (%): 98%
  Population Pyknosed Nuclei (%): 5%
  Population Tubulin-Different-Phenotype (%): 44%
  Total Cell Count: 274
[8]
  Population Apoptotic (%): 43%
  Population Fragmented Nuclei (%): 43%
  Population Healthy Nuclei (%): 46%
  Population Hoechst High Intensity Objects (%): 10%
  Population Membrane Permeable-Phenotype (%): 2%
  Population Mitochondria Different-Phenotype (%): 5%
  Population Mitotic Cells (%): 56%
  Population Normal (%): 89%
  Population Pyknosed Nuclei (%): 9%
  Population Tubulin-Different-Phenotype (%): 53%
  Total Cell Count: 181
[9]
  Population Apoptotic (%): 56%
  Population Fragmented Nuclei (%): 15%
  Population Healthy Nuclei (%): 75%
  Population Hoechst High Intensity Objects (%): 5%
  Population Membrane Permeable-Phenotype (%): 0%
  Population Mitochondria Different-Phenotype (%): 6%
  Population Mitotic Cells (%): 43%
  Population Normal (%): 94%
  Population Pyknosed Nuclei (%): 8%
  Population Tubulin-Different-Phenotype (%): 34%
  Total Cell Count: 189
[10]
  Population Apoptotic (%): 58%
  Population Fragmented Nuclei (%): 24%
  Population Healthy Nuclei (%): 54%
  Population Hoechst High Intensity Objects (%): 7%
  Population Membrane Permeable-Phenotype (%): 6%
  Population Mitochondria Different-Phenotype (%): 1%
  Population Mitotic Cells (%): 41%
  Population Normal (%): 92%
  Population Pyknosed Nuclei (%): 21%
  Population Tubulin-Different-Phenotype (%): 33%
  Total Cell Count: 156
[11]
  Population Apoptotic (%): 72%
  Population Fragmented Nuclei (%): 24%
  Population Healthy Nuclei (%): 68%
  Population Hoechst High Intensity Objects (%): 4%
  Population Membrane Permeable-Phenotype (%): 1%
  Population Mitochondria Different-Phenotype (%): 4%
  Population Mitotic Cells (%): 27%
  Population Normal (%): 95%
  Population Pyknosed Nuclei (%): 6%
  Population Tubulin-Different-Phenotype (%): 46%
  Total Cell Count: 282
[12]
  Population Apoptotic (%): 46%
  Population Fragmented Nuclei (%): 52%
  Population Healthy Nuclei (%): 37%
  Population Hoechst High Intensity Objects (%): 5%
  Population Membrane Permeable-Phenotype (%): 6%
  Population Mitochondria Different-Phenotype (%): 11%
  Population Mitotic Cells (%): 53%
  Population Normal (%): 94%
  Population Pyknosed Nuclei (%): 9%
  Population Tubulin-Different-Phenotype (%): 44%
  Total Cell Count: 170
